In ChEMBL document CHEMBL1122782, “Bulky amine analogues of ketoprofen: potent antiinflammatory agents” (J Med Chem, 1984):

Experiments:
Rattus norvegicus [1] = species: Rattus norvegicus; experiment: Compound was evaluated for highest non-ulcerogenic dose (less than 50% ulcer incidence); assay type: functional; conditions: read-out: ED50
Procedure, shortened: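 Taken from the 21-day adjuvant arthritis test in male Sprague-Dawley rats dosed orally each day from the day of adjuvant injection. Small intestines and stomachs were examined for ulceration at the end. The value is the highest dose giving less than 50% ulcer incidence.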

Rattus norvegicus [2] = experiment: Antiinflammatory efficacy is measured by the percent inhibition of paw volume during the 3 week adjuvant arthritis test at 0.08 mM/kg (35.2 mg); assay type: functional
Procedure, shortened: (§1)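 Male Sprague-Dawley rats (200–230 g) were used in groups of eight. Each received 0.1 mL of 0.6% M. butyricum in heavy mineral oil into the plantar tissue of one hind paw. Daily oral gavage in 1% gum tragacanth or corn oil-water emulsion began on the injection day and ran 21 days. Total hind paw volume was measured by mercury displacement, and inhibition was taken versus vehicle-treated adjuvant controls.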

Rattus norvegicus [3] = experiment: Antiinflammatory efficacy is measured by the percent inhibition of paw volume during the 3 week adjuvant arthritis test at 0.005 mM/kg (2.20 mg); assay type: functional; procedure, shortened: as §1
Rattus norvegicus [4] = experiment: Antiinflammatory efficacy is measured by the percent inhibition of paw volume during the 3 week adjuvant arthritis test at 0.02 mM/kg (8.80 mg); assay type: functional; procedure, shortened: as §1
Rattus norvegicus [5] = experiment: The mean increase in paw volume was compared between drug treated groups and placebo to calculate the percent inhibition in rats at 0.02 mmol/kg by carrageenan Edema Assay; 40-49; assay type: functional
Rattus norvegicus [6] = experiment: The percent inhibition was calculated from the average differences in hind paw volume between the adjuvant injected controls and the adjuvant-injected medicated rats at 0.08 mmol/kg; 80-89; assay type: functional
Rattus norvegicus [7] = experiment: Ulcerogenicity was measured in intestine during the 3 week adjuvant arthritis test, no of animals with ulcers out of 4 animals tested at 0.08 mM/kg (35.2 mg) was reported; assay type: functional
Procedure, shortened: (§2)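 In the 21-day adjuvant arthritis model, male Sprague-Dawley rats (200–230 g) received an M. butyricum mineral-oil suspension into one hind paw. They were dosed daily by gavage from the day of injection. At the end of the study the rats were killed, and the small intestines were examined for ulcers. Results are given as the number of ulcerated animals over the number tested.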

Rattus norvegicus [8] = experiment: Ulcerogenicity was measured in intestine during the 3 week adjuvant arthritis test, no of animals with ulcers out of 4 animals tested at 0.16 mM/kg (70.4 mg) was reported; assay type: functional; procedure, shortened: as §2
Rattus norvegicus [9] = experiment: Ulcerogenicity was measured in stomach during the 3 week adjuvant arthritis test, no of animals with ulcers out of 4 animals tested at 0.08 mM/kg (35.2 mg) was reported; assay type: functional
Procedure, shortened: (§3)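 Male Sprague-Dawley rats (200–230 g) were injected in the plantar tissue of one hind paw with 0.1 mL of 0.6% M. butyricum suspension in heavy mineral oil. Daily oral gavage began on the day of adjuvant injection and ran for the 21 days, with drug suspended in 1% gum tragacanth or a corn oil-water emulsion. At the end the rats were sacrificed and the small intestine and stomach were examined for ulcers. Results are given as animals with ulcers/animals tested.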

Rattus norvegicus [10] = experiment: Ulcerogenicity was measured in stomach during the 3 week adjuvant arthritis test, no of animals with ulcers out of 4 animals tested at 0.16 mM/kg (70.4 mg) was reported; assay type: functional; procedure, shortened: as §3
Rattus norvegicus [11] = experiment: Antiinflammatory efficacy is measured by the weight gain in rats during the 3 week adjuvant arthritis test at 0.16 mM/kg (70.4 mg); assay type: functional
Procedure, shortened: (§4)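 Male Sprague-Dawley rats (200–230 g), eight per group, received 0.1 mL of 0.6% M. butyricum in heavy mineral oil (negative controls: mineral oil) into one hind-paw plantar tissue. Daily gavage in 1% gum tragacanth or corn oil-water emulsion began on the injection day, for 21 days. Weight gain is expressed as (treated − adjuvant control)/(negative control − adjuvant control) × 100.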

Rattus norvegicus [12] = experiment: Ulcerogenicity was measured in intestine during the 3 week adjuvant arthritis test, no of animals with ulcers out of animals tested at 0.32 mM/kg (141 mg) was reported; toxic; assay type: functional, organism-based; procedure, shortened: as §3
Rattus norvegicus [13] = experiment: Antiinflammatory efficacy is measured by the weight gain in rats during the 3 week adjuvant arthritis test at 0.08 mM/kg (35.2 mg); assay type: functional
Procedure, shortened: (§5)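 Rats were adjuvant-injected (M. butyricum in mineral oil, one hind paw) or given a mineral-oil placebo. They were dosed by gavage daily for 21 days from the injection day, with vehicle only for both control groups, then weighed at the end. Weight gain % = (treated − adjuvant control)/(negative control − adjuvant control) × 100.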

Rattus norvegicus [14] = experiment: Antiinflammatory efficacy is measured by the weight gain in rats during the 3 week adjuvant arthritis test at 0.02 mM/kg (8.80 mg); assay type: functional; procedure, shortened: as §5
Rattus norvegicus [15] = experiment: Antiinflammatory efficacy is measured by the weight gain in rats during the 3 week adjuvant arthritis test at 0.005 mM/kg (2.20 mg); assay type: functional; procedure, shortened: as §5
Rattus norvegicus [16] = experiment: The mean increase in paw volume was compared between drug treated groups and placebo to calculate the percent inhibition in rats at 0.08 mmol/kg by carrageenan Edema Assay; 60-69; assay type: functional
Rattus norvegicus [17] = experiment: The percent inhibition was calculated from the average differences in hind paw volume between the adjuvant injected controls and the adjuvant-injected medicated rats at 0.08 mmol/kg; 70-79; assay type: functional
Rattus norvegicus [18] = experiment: Antiinflammatory efficacy is measured by the percent inhibition of paw volume during the 3 week adjuvant arthritis test at 0.08 mM/kg (24.6 mg); assay type: functional; procedure, shortened: as §1
Rattus norvegicus [19] = experiment: The mean increase in paw volume was compared between drug treated groups and placebo to calculate the percent inhibition in rats at 0.08 mmol/kg by carrageenan Edema Assay; 40-49; assay type: functional
Rattus norvegicus [20] = experiment: The percent inhibition was calculated from the average differences in hind paw volume between the adjuvant injected controls and the adjuvant-injected medicated rats at 0.08 mmol/kg; 60-69; assay type: functional; conditions: Rattus norvegicus
Rattus norvegicus [21] = experiment: Ulcerogenicity was measured in intestine during the 3 week adjuvant arthritis test, no of animals with ulcers out of 72 animals tested at 0.08 mM/kg (24.6 mg) was reported; assay type: functional; procedure, shortened: as §2
Rattus norvegicus [22] = experiment: Ulcerogenicity was measured in intestine during the 3 week adjuvant arthritis test, no of animals with ulcers out of 55 animals tested at 0.50 mM/kg (154 mg) was reported; assay type: functional; procedure, shortened: as §2
Rattus norvegicus [23] = experiment: Ulcerogenicity was measured in stomach during the 3 week adjuvant arthritis test, no of animals with ulcers out of 55 animals tested at 0.50 mM/kg (154 mg) was reported; assay type: functional; procedure, shortened: as §3
Rattus norvegicus [24] = experiment: Ulcerogenicity was measured in stomach during the 3 week adjuvant arthritis test, no of animals with ulcers out of 72 animals tested at 0.08 mM/kg (24.6 mg) was reported; assay type: functional; procedure, shortened: as §3
Rattus norvegicus [25] = experiment: Ulcerogenicity was measured in stomach during the 3 week adjuvant arthritis test, no of animals with ulcers out of 8 animals tested at 0.41 mM/kg (126 mg) was reported; assay type: functional; procedure, shortened: as §3
Rattus norvegicus [26] = experiment: Antiinflammatory efficacy is measured by the weight gain in rats during the 3 week adjuvant arthritis test at 0.50 mM/kg (154 mg); assay type: functional; procedure, shortened: as §4
Rattus norvegicus [27] = experiment: Ulcerogenicity was measured in intestine during the 3 week adjuvant arthritis test, no of animals with ulcers out of 8 animals tested at 0.41 mM/kg (126 mg) was reported; assay type: functional; procedure, shortened: as §3
Rattus norvegicus [28] = experiment: Antiinflammatory efficacy is measured by the weight gain in rats during the 3 week adjuvant arthritis test at 0.08 mM/kg (24.6 mg); assay type: functional; procedure, shortened: as §5
Rattus norvegicus [29] = experiment: Antiinflammatory efficacy is measured by the percent inhibition of paw volume during the 3 week adjuvant arthritis test at 0.08 mM/kg (32.24 mg); assay type: functional; procedure, shortened: as §1
Rattus norvegicus [30] = experiment: Antiinflammatory efficacy is measured by the percent inhibition of paw volume during the 3 week adjuvant arthritis test at 0.02 mM/kg (8.11 mg); assay type: functional; procedure, shortened: as §1
Rattus norvegicus [31] = experiment: Antiinflammatory efficacy is measured by the percent inhibition of paw volume during the 3 week adjuvant arthritis test at 0.005 mM/kg (2.03 mg); assay type: functional; procedure, shortened: as §1
Rattus norvegicus [32] = experiment: The mean increase in paw volume was compared between drug treated groups and placebo to calculate the percent inhibition in rats at 0.02 mmol/kg by carrageenan Edema Assay; 50-59; assay type: functional
Rattus norvegicus [33] = experiment: The percent inhibition was calculated from the average differences in hind paw volume between the adjuvant injected controls and the adjuvant-injected medicated rats at 0.08 mmol/kg; 90-99; assay type: functional
Rattus norvegicus [34] = experiment: Ulcerogenicity was measured in intestine during the 3 week adjuvant arthritis test, no of animals with ulcers out of 3 animals tested at 0.32 mM/kg (130 mg) was reported; assay type: functional; procedure, shortened: as §2
Rattus norvegicus [35] = experiment: Ulcerogenicity was measured in stomach during the 3 week adjuvant arthritis test, no of animals with ulcers out of 8 animals tested at 0.08 mM/kg (32.4 mg) was reported; assay type: functional; procedure, shortened: as §3
Rattus norvegicus [36] = experiment: Ulcerogenicity was measured in intestine during the 3 week adjuvant arthritis test, no of animals with ulcers out of 8 animals tested at 0.08 mM/kg (32.4 mg) was reported; assay type: functional; procedure, shortened: as §2
Rattus norvegicus [37] = experiment: Ulcerogenicity was measured in stomach during the 3 week adjuvant arthritis test, no of animals with ulcers out of 3 animals tested at 0.32 mM/kg (130 mg) was reported; assay type: functional; procedure, shortened: as §3
Rattus norvegicus [38] = experiment: Antiinflammatory efficacy is measured by the weight gain in rats during the 3 week adjuvant arthritis test at 0.02 mM/kg (8.11 mg); assay type: functional; procedure, shortened: as §5
Rattus norvegicus [39] = experiment: Antiinflammatory efficacy is measured by the weight gain in rats during the 3 week adjuvant arthritis test at 0.08 mM/kg (32.24 mg); assay type: functional; procedure, shortened: as §5
Rattus norvegicus [40] = experiment: Antiinflammatory efficacy is measured by the weight gain in rats during the 3 week adjuvant arthritis test at 0.005 mM/kg (2.03 mg); assay type: functional; procedure, shortened: as §5
Rattus norvegicus [41] = experiment: Potency relative to phenylbutazone at 0.02 […]; assay type: functional

CC(CN1CCCCC1CC1CCCCC1)c1cccc(C(O)c2ccc(Cl)cc2)c1 (stereo not drawn)
highest non-ulcerogenic dose (Rattus norvegicus [1]): 1 µmol/kg | Inhibition (Rattus norvegicus [2]): 88% | Inhibition (Rattus norvegicus [3]): 64% | Inhibition (Rattus norvegicus [4]): 70% | inhibition in vivo at 20 µmol/kg (Rattus norvegicus [5]): 40% | inhibition in vivo at 80 µmol/kg (Rattus norvegicus [6]): 80% | Ulcerogenic index (Rattus norvegicus [7]): 1 | Ulcerogenic index (Rattus norvegicus [8]): 3 | Ulcerogenic index (Rattus norvegicus [9]): 0 | Ulcerogenic index (Rattus norvegicus [10]): 0 | Weight gain (Rattus norvegicus [11]): 84% | Ulcerogenic index (Rattus norvegicus [12]): Toxic | Weight gain (Rattus norvegicus [13]): 87% | Weight gain (Rattus norvegicus [14]): 69% | Weight gain (Rattus norvegicus [15]): 40%

CC1CN(CC(C)c2cccc(C(=O)c3ccccc3)c2)CC(C)O1 (stereo not drawn)
inhibition in vivo at 80 µmol/kg (Rattus norvegicus [16]): 60% | inhibition in vivo at 80 µmol/kg (Rattus norvegicus [17]): 70%

CCCCC1C(=O)N(c2ccccc2)N(c2ccccc2)C1=O [PHENYLBUTAZONE]
highest non-ulcerogenic dose (Rattus norvegicus [1]): 40 µmol/kg | Inhibition (Rattus norvegicus [18]): 66% | inhibition in vivo at 80 µmol/kg (Rattus norvegicus [19]): 40% | inhibition in vivo at 80 µmol/kg (Rattus norvegicus [20]): 60% | Ulcerogenic index (Rattus norvegicus [21]): 11 | Ulcerogenic index (Rattus norvegicus [22]): 36 | Ulcerogenic index (Rattus norvegicus [23]): 17 | Ulcerogenic index (Rattus norvegicus [24]): 14 | Ulcerogenic index (Rattus norvegicus [25]): 3 | Weight gain (Rattus norvegicus [26]): 41% | Ulcerogenic index (Rattus norvegicus [27]): 2 | Weight gain (Rattus norvegicus [28]): 21%

CC(CN1CCCCC1CC1CCCCC1)c1cccc(C(O)c2ccccc2)c1 (stereo not drawn)
highest non-ulcerogenic dose (Rattus norvegicus [1]): 8 µmol/kg | Inhibition (Rattus norvegicus [29]): 110% | Inhibition (Rattus norvegicus [30]): 82% | Inhibition (Rattus norvegicus [31]): 37% | inhibition in vivo at 20 µmol/kg (Rattus norvegicus [32]): 30% | inhibition in vivo at 80 µmol/kg (Rattus norvegicus [33]): 90% | Ulcerogenic index (Rattus norvegicus [34]): 3 | Ulcerogenic index (Rattus norvegicus [35]): 1 | Ulcerogenic index (Rattus norvegicus [36]): 1 | Ulcerogenic index (Rattus norvegicus [37]): 1 | Weight gain (Rattus norvegicus [38]): 36% | Weight gain (Rattus norvegicus [39]): 67% | Weight gain (Rattus norvegicus [40]): 13% | Relative potency (Rattus norvegicus [41]): 8.6%
